Experimental data of several laboratories.
Each line is one published result; the experiments were not run side by side.
Read-out: cell growth or viability

| SMILES | cell line | assay | conditions | endpoint | value |
| --- | --- | --- | --- | --- | --- |
| NCC(=O)Nc1ccccc1/N=c1\cc(-c2ccc3c(c2)OCCO3)oc2cc(F)ccc12 | MDA-MB-468 | CCK-8 | 1 µM | inhibition | 11.8% |
| OCc1ccc(N(Cc2ccc(F)cc2)CC2CC2)cc1Cl | RBE | ATP luminescence | 46 µM, 72 h | inhibition | 55% |
| C[C@H](N)C(=O)Nc1ccccc1/N=c1\cc(-c2ccc3c(c2)OCCO3)oc2c(N)cccc12 | MDA-MB-468 | CCK-8 | 1 µM | inhibition | 2.63% |
| CN(C)CCNC(=O)c1ccc(-c2nc3ccc4[nH]ncc4c3c3c2CCCC3)cc1 | MV4-11 | resazurin | 72 h | GI50 | 25 nM |
| C[C@H](Nc1ccc2c(c1)OCCn1cc(N3C(=O)OC[C@H]3C(F)F)nc1-2)C(N)=O | MDA-MB-361 | ATP luminescence | 5 days | EC50 | 7.5 nM |
| CCN(Cc1ccc(F)cc1F)c1ccc(CO)c(Cl)c1 | RBE | ATP luminescence | 46 µM, 72 h | inhibition | 82% |
| CN(C)CCNC(=O)c1ccc(-c2nc3ccc4[nH]ncc4c3c3c2CC3)cc1 | MV4-11 | resazurin | 72 h | GI50 | 1300 nM |
| NCCC(=O)Nc1ccc(/N=c2\cc(-c3ccc4c(c3)OCO4)oc3ccccc23)cc1 | MDA-MB-468 | CCK-8 | 1 µM | inhibition | 6.16% |
| CCN(Cc1c(F)cccc1OC)c1ccc(CO)c(Cl)c1 | RBE | ATP luminescence | 46 µM, 72 h | inhibition | 65% |
| COC(=O)CNC(=O)C(=O)OC | HBL1 | ATP luminescence | 0.5 µM, 5 days | viability | 113% |
| CN(C)CCN(C)C(=O)c1ccc(-c2nc3ccc4[nH]ncc4c3c3c2CCCCC3)nc1 | MV4-11 | resazurin | 72 h | GI50 | 1200 nM |
| CCN(Cc1ccc(C)cc1)c1ccc(CO)c(Cl)c1 | RBE | ATP luminescence | 46 µM, 72 h | inhibition | 95% |
| Cc1n[nH]c2ccc3nc(-c4ccc(C(=O)NCCN5CCCC5)cc4)c4c(c3c12)CCCC4 | MV4-11 | resazurin | 72 h | GI50 | 428 nM |
| NCCCCC(=O)Nc1ccccc1/N=c1\cc(-c2ccc3c(c2)OCO3)oc2ccccc12 | MDA-MB-468 | CCK-8 | 1 µM | inhibition | -0.27% |
| CCN(Cc1ccccc1C)c1ccc(CO)c(Cl)c1 | RBE | ATP luminescence | 46 µM, 72 h | inhibition | 87% |
| NCCC(=O)Nc1ccccc1/N=c1\cc(-c2ccc3nc(N)oc3c2)oc2ccc(F)cc12 | MDA-MB-468 | CCK-8 | 1 µM | inhibition | 59.8% |
| Cc1n[nH]c2ccc3nc(-c4ccc(C(=O)NCCN(C)C)cc4)c4c(c3c12)CCCC4 | MV4-11 | resazurin | 72 h | GI50 | 8 nM |
| OCc1ccc(-c2nn(Cc3ccccc3)c3ccccc23)o1 | RBE | ATP luminescence | 46 µM, 72 h | inhibition | 75% |
| COCCCNC(=O)c1ccc(-c2nc3ccc4[nH]ncc4c3c3c2CCCC3)cc1 | MV4-11 | resazurin | 72 h | GI50 | 2900 nM |
| NCCC(=O)Nc1cccc(/N=c2\cc(-c3ccc4c(c3)OCO4)oc3ccccc23)c1 | MDA-MB-468 | CCK-8 | 1 µM | inhibition | 3.6% |
